# Assay results from ChEMBL document CHEMBL3763142, “Discovery of potent anti-tuberculosis agents targeting leucyl-tRNA synthetase” (Bioorg Med Chem, 2016).
# Assays:
# [1] = Inhibition of Mycobacterium tuberculosis leucyl-tRNA synthetase assessed as reduction of [14C]-L-leucine ligation to tRNA incubated for 5 mins by scintillation counting method in presence of ATP
# How it was run: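 His-tag Ni-NTA-purified M. tuberculosis LeuRS (25 nM) expressed in E. coli Rosetta (DE3). Buffer: 100 mM Tris-HCl pH 8.0, 10 mM MgCl2, 2 mM DTT, 90 µM [14C]-L-leucine, 4 mg/ml E. coli tRNA. Inhibitor (DMSO) preincubated 5 min at 37 °C; started with 2 mM ATP (final). TCA-quenched, scintillation-counted; at least triplicates averaged for IC50.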
# [2] = Cytotoxicity against mouse J774 cells assessed as cell viability at 80 ug/ml by MTT assay; type: cell-based; settings: read-out: Activity
# How it was run: (§1)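 MTT proliferation assay on uninfected J774 macrophages, run in parallel with the intracellular infection assay at the same three concentrations. Reported as percentage viability.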
# [3] = Cytotoxicity against mouse J774 cells assessed as cell viability at 8 ug/ml by MTT assay; type: cell-based; settings: read-out: Activity; how it was run: as §1
# [4] = test system: Mycobacterium tuberculosis; assay: Antimicrobial activity against Mycobacterium tuberculosis infected in mouse J774 cells assessed as log reduction of bacterial burden at 0.8 ug/ml after 7 days; type: functional
# How it was run: (§2)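 J774 cells in RPMI 1640 with L-glutamine/FBS, 2.0*10^5 per well, then switched to 1% FBS. Infected 4 h at MOI 5, washed, drug added for 7 days. At 0 and 7 d, lysed with SDS, DNase-treated and plated on 7H10 agar for CFU. Log reduction is from 0 h to day 7; duplicates, rifampin positive control.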
# [5] = test system: Mycobacterium tuberculosis; assay: Antimicrobial activity against Mycobacterium tuberculosis infected in mouse J774 cells assessed as log reduction of bacterial burden at 8 ug/ml after 7 days; type: functional; how it was run: as §2
# [6] = Cytotoxicity against mouse J774 cells assessed as cell viability at 0.8 ug/ml by MTT assay; type: cell-based; settings: read-out: Activity; how it was run: as §1
# [7] = test system: Mycobacterium tuberculosis; assay: Antimicrobial activity against Mycobacterium tuberculosis infected in mouse J774 cells assessed as log reduction of bacterial burden at 80 ug/ml after 7 days; type: functional; how it was run: as §2
# [8] = test system: Mycobacterium tuberculosis; assay: Antimicrobial activity against Mycobacterium tuberculosis H37Rv assessed as growth inhibition after 5 days by fluorescence analysis; settings: 120 h
# [9] = target: Leucine--tRNA ligase, cytoplasmic (Homo sapiens, UniProt Q9P2J5); assay: Inhibition of human leucyl-tRNA synthetase assessed as reduction of [14C]-L-leucine ligation to tRNA incubated for 5 mins by scintillation counting method in presence of ATP
# Sequence of Leucine--tRNA ligase, cytoplasmic (Q9P2J5 whole entry): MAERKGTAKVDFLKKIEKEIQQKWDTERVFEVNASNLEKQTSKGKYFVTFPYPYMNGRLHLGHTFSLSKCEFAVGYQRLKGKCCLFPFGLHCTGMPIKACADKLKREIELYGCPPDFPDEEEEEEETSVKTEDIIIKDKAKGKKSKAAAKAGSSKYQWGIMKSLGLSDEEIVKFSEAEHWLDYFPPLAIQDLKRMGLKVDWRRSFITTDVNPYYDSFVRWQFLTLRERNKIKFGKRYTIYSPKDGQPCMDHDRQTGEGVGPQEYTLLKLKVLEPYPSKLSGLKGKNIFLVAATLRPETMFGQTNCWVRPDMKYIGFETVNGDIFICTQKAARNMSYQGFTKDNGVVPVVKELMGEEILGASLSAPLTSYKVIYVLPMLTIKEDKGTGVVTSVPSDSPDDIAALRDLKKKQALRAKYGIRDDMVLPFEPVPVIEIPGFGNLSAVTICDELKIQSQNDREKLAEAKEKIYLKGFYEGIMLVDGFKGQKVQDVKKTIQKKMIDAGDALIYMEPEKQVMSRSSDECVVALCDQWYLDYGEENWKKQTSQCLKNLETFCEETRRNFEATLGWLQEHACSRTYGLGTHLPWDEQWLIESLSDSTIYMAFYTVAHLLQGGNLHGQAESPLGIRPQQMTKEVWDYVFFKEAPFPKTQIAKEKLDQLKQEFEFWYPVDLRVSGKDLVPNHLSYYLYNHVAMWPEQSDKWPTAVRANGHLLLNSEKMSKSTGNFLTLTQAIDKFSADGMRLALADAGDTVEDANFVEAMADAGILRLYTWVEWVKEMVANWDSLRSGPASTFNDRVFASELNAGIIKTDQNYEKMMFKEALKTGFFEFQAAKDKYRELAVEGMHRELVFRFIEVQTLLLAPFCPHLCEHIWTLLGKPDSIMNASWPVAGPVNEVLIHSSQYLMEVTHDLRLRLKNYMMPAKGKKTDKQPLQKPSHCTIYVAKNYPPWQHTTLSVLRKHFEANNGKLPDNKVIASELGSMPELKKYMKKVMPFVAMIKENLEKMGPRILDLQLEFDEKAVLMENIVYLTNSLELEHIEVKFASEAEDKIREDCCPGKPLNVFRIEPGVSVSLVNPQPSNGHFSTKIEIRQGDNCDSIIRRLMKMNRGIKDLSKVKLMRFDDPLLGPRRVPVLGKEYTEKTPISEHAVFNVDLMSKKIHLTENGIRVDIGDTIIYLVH
smiles,measurement,setting,value
CC(=O)c1sc(N/N=C/c2cc(Br)ccc2O)nc1C,IC50,[1],> 20 µM
COc1cc(/C=N\Nc2nc(-c3ccc(Br)cc3)cs2)cc([N+](=O)[O-])c1O,IC50,[1],6 µM
same,viability at 80 ug/ml,[2],10%
same,viability at 8 ug/ml,[3],< 10%
same,Activity,[4],1.96 deltalog10CFU
same,Activity,[5],1.42 deltalog10CFU
same,viability at 0.8 ug/ml,[6],100%
same,Activity,[7],1.2 deltalog10CFU
same,IC50,[8],10 µM
same,IC90,[8],13.5 µM
same,MIC,[8],25 µM
same,IC50,[9],116 µM
O=[N+]([O-])c1cc(/C=N\Nc2nccs2)ccc1O,IC50,[1],20 µM
same,IC50,[8],59.4 µM
same,IC90,[8],> 100 µM
COc1cc(/C=N/Nc2nccs2)cc(OC)c1O,IC50,[1],> 20 µM
COc1cc(/C=N/Nc2nc(-c3ccc(Cl)cc3)cs2)cc(Br)c1O,IC50,[1],4.54 µM
same,IC50,[8],200 µM
same,IC90,[8],> 200 µM
same,MIC,[8],> 200 µM
same,IC50,[9],27.6 µM
CO[C@H]1/C=C/O[C@@]2(C)Oc3c(C)c(O)c4c(O)c(c(/C=N/N5CCN(C)CC5)c(O)c4c3C2=O)NC(=O)/C(C)=C\C=C\[C@H](C)[C@H](O)[C@@H](C)[C@@H](O)[C@@H](C)[C@H](OC(C)=O)[C@@H]1C [RIFAMPIN],viability at 80 ug/ml,[2],73%
same,viability at 8 ug/ml,[3],85%
same,Activity,[4],1.06 deltalog10CFU
same,Activity,[5],2.39 deltalog10CFU
same,viability at 0.8 ug/ml,[6],95%
same,Activity,[7],2.86 deltalog10CFU
COc1cc(/C=N/Nc2nc(-c3cccc([N+](=O)[O-])c3)cs2)ccc1O,IC50,[1],15.9 µM
same,IC50,[8],> 200 µM
same,IC90,[8],> 200 µM
same,MIC,[8],> 200 µM
COc1ccc(/C=N/Nc2nc(-c3ccccc3)c(-c3ccccc3)s2)cc1O,IC50,[1],> 20 µM
O=[N+]([O-])c1ccc(-c2csc(N/N=C/c3cc(Br)c(O)c(Br)c3)n2)cc1,IC50,[1],2.27 µM
same,IC50,[8],130 µM
same,IC90,[8],> 200 µM
same,MIC,[8],> 200 µM
same,IC50,[9],18.7 µM
CC(/C=C1\SC(=S)N(CCC(=O)Nc2ccc(O)cc2)C1=O)=C\c1ccccc1,IC50,[1],22.2 µM
O=C(O)c1ccc(/C=N/Nc2nccs2)cc1,IC50,[1],> 20 µM
COc1cc(/C=N/Nc2nc(-c3ccc(Cl)cc3Cl)cs2)ccc1O,IC50,[1],> 20 µM
COc1cc(/C=N/Nc2nc(C)cs2)cc(Br)c1O,IC50,[1],> 20 µM
CC(/C=C1\SC(=S)N(CCC(=O)Nc2ccc(C(=O)O)c(O)c2)C1=O)=C\c1ccccc1,IC50,[1],> 50 µM
COc1cc(/C=N/Nc2nc(-c3ccccc3)cs2)cc(OC)c1O,IC50,[1],> 20 µM
CCOC(=O)Cc1csc(N/N=C/c2cc(Br)c(O)c(Br)c2)n1,IC50,[1],> 20 µM
COc1cc(/C=N/Nc2nc(-c3ccc(Br)cc3)cs2)cc(OC)c1OC,IC50,[1],> 20 µM
COc1cc(/C=N\Nc2nc(-c3ccc([N+](=O)[O-])cc3)cs2)cc([N+](=O)[O-])c1O,IC50,[1],8 µM
same,IC50,[8],20.6 µM
same,IC90,[8],28.8 µM
same,MIC,[8],50 µM
same,IC50,[9],45.8 µM
Oc1ccc(Br)cc1/C=N/Nc1nccs1,IC50,[1],> 20 µM
COc1cc(/C=N/Nc2nc(C)c(C(C)=O)s2)cc(Br)c1O,IC50,[1],> 20 µM
COc1cc(/C=N/Nc2nccs2)cc(Br)c1O,IC50,[1],> 20 µM
Oc1ccc(/C=N/Nc2nc(-c3ccccc3)c(-c3ccccc3)s2)cc1,IC50,[1],> 20 µM
CCOC(=O)c1sc(N/N=C/c2ccc(O)c(OC)c2)nc1C,IC50,[1],11.4 µM
same,IC50,[8],59 µM
same,IC90,[8],> 200 µM
same,MIC,[8],81 µM
same,IC50,[9],116 µM
COc1cc(/C=N/Nc2nc(-c3cccc([N+](=O)[O-])c3)cs2)cc(OC)c1O,IC50,[1],> 20 µM
O=[N+]([O-])c1ccc(-c2csc(N/N=C\c3ccc(O)c([N+](=O)[O-])c3)n2)cc1,IC50,[1],20 µM
same,IC50,[8],> 100 µM
same,IC90,[8],> 100 µM
O=[N+]([O-])c1cccc(-c2csc(N/N=C/c3ccccc3O)n2)c1,IC50,[1],> 20 µM
Cc1nc(N/N=C/c2ccc(O)cc2)sc1C,IC50,[1],> 20 µM
COc1cc(/C=N/Nc2nc(-c3cccc([N+](=O)[O-])c3)cs2)cc(Br)c1O,IC50,[1],> 20 µM
O=[N+]([O-])c1ccc(-c2csc(N/N=C/c3cc(Br)cc(Br)c3O)n2)cc1,IC50,[1],19.3 µM
same,IC50,[8],86 µM
same,IC90,[8],> 200 µM
same,MIC,[8],> 200 µM
COc1cc(/C=N/Nc2nc(-c3ccccc3)cs2)cc(Br)c1O,IC50,[1],> 20 µM
O=[N+]([O-])c1cccc(-c2csc(N/N=C/c3cccc(O)c3)n2)c1,IC50,[1],> 20 µM
COc1cc(/C=N/Nc2nccs2)ccc1O,IC50,[1],> 20 µM
COc1cc(/C=N/Nc2nc(-c3ccccc3)c(-c3ccccc3)s2)cc(OC)c1O,IC50,[1],> 20 µM
